“And” between values parts separate entries of the source, which are not always exact repeats. Equal entries are not always repeated.
Tests used:
[1] = (§1) Cytotoxic concentration required to reduce the viability of mock-infected cells was determined by using MTT assay
Procedure, shortened: (§2)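 Viability of mock-infected cells read by MTT, run in parallel with the antiviral assay. Value is the dose giving a 50% loss of viability. Mean of three independent determinations.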

MT4 = test: Effective concentration required to reduce the exponential growth of MT-4/KB cells; type: functional, cell-based; conditions: Homo sapiens
Procedure, shortened: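 Cell-based HIV-1 multiplication assay in MT-4 cells, run in parallel with cytotoxicity on mock-infected cells. Value is the concentration giving 50% reduction of exponential growth of MT-4/KB cells. Mean of three independent determinations.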

[2] = biological target: Human immunodeficiency virus type 1 integrase (Human immunodeficiency virus 1, UniProt Q7ZJM1); test: Inhibitory activity against HIV-1 integrase.
[3] = Selectivity index was determined; type: functional
[4] = as §1; type: functional; procedure, shortened: as §2

Chain of Human immunodeficiency virus type 1 integrase (Q7ZJM1 whole entry): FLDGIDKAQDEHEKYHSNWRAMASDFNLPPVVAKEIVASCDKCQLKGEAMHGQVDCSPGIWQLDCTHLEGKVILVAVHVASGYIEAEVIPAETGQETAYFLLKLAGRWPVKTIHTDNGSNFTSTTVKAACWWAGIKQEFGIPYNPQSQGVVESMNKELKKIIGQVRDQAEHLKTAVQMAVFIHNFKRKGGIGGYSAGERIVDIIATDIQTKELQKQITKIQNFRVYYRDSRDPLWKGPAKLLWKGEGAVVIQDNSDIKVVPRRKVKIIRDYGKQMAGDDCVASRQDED

SMILES | CC50 [1] | EC50 (MT4) | IC50 [2] | Selectivity index [3] | CC50 [4]
Cc1ccc(Cn2cccc2/C=C/C(=O)CC(=O)C(=O)O)cc1 | 41 µM | > 41 µM | – | – | –
O=C(O)C(=O)CC(=O)c1cccn1Cc1ccc(F)cc1 | – | 1.5 µM | – | – | –
CCOC(=O)C(=O)CC(=O)/C=C/c1cccn1Cc1ccc(F)cc1 | 55 µM | 12 µM | – | – | –
CCOC(=O)C(=O)CC(=O)/C=C/c1cccn1Cc1ccc(C)cc1 | 7 µM | > 7 µM | – | – | –
CCOC(=O)C(=O)CC(=O)/C=C/c1cccn1Cc1ccc(Cl)cc1 | 52 µM | > 52 µM | – | – | –
CCOC(=O)C(=O)CC(=O)/C=C/c1cccn1Cc1ccc(OC)cc1 | 27 µM | > 27 µM | – | – | –
O=C(/C=C/c1cccn1Cc1ccc(F)cc1)CC(=O)C(=O)O | 80 µM | 11 µM | 61 µM and 72 µM | 7.3 | –
CCOC(=O)C(=O)CC(=O)/C=C/c1cccn1Cc1ccc([N+](=O)[O-])cc1 | 31 µM | > 31 µM | 57 µM and 45 µM | – | –
COc1ccc(Cn2cccc2/C=C/C(=O)CC(=O)C(=O)O)cc1 | 78 µM | > 78 µM | – | – | –
O=C(/C=C/c1cccn1Cc1ccccc1)CC(=O)C(=O)O | 61 µM | 1.5 µM | – | – | –
CCOC(=O)C(=O)CC(=O)/C=C/c1cccn1Cc1ccccc1 | 17 µM | – | – | – | –
O=C(/C=C/c1cccn1Cc1ccc(Cl)cc1)CC(=O)C(=O)O | 95 µM | > 95 µM | 50 µM and 65 µM | – | –
O=C(/C=C/c1cccn1Cc1ccc([N+](=O)[O-])cc1)CC(=O)C(=O)O | – | > 33 µM | 76 µM and 92 µM | – | 33 µM
